Reference: ChEMBL document CHEMBL4219118, “Cathepsin B inhibitors: Further exploration of the nitroxoline core” (Bioorg Med Chem Lett, 2018)
Values belong to the compound of their own block, whether it stands above or below them. The source made the active and inactive calls. No cut-off for these calls is given here.

What was measured:
Cathepsin B [1] = biological target: T1, Cathepsin B (Homo sapiens, UniProt P07858); test: Non-competitive inhibition of recombinant human cathepsin B endopeptidase activity assessed as inhibitory constant for enzyme-inhibitor complex using Z-Arg-Arg-AMC as substrate in presence of pH 6 phosphate buffer by fluorescence assay
Cathepsin B [2] = biological target: T1, Cathepsin B; test: Competitive inhibition of recombinant human cathepsin B exopeptidase activity assessed as inhibitory constant for enzyme-inhibitor complex using Abz-Gly-Ile-Val-Arg-Ala-Lys(Dnp)-OH as substrate in presence of pH 5 acetate buffer by fluorescence assay
Cathepsin B [3] = biological target: T1, Cathepsin B; test: Non-competitive inhibition of recombinant human cathepsin B endopeptidase activity assessed as inhibitory constant for enzyme-substrate-inhibitor complex using Z-Arg-Arg-AMC as substrate in presence of pH 6 phosphate buffer by fluorescence assay
Cathepsin B [4] = biological target: T1, Cathepsin B; test: Inhibition of cathepsin B in human MCF-10A neoT cells assessed as proteolysis of extracellular membrane by measuring decrease in extracellular degradation of DQ-collagen 4 at 1.25 uM incubated for 6 hrs measured for 2 hrs by fluorescence based spectrofluorimetric assay relative to control; format: cell-based
Summary of the method: (§1)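 MCF-10A neoT cells (5 × 10⁴) incubated with DQ-collagen IV in the presence of compound or DMSO. Extracellular degradation product read by spectrofluorimetry. Mean of n = 3, six replicates per experiment.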

U-87 MG [5] = test: Cytotoxicity against human U87MG cells assessed as decrease in cell viability after 72 hrs by MTS assay; format: cell-based; conditions: u-87mg atcc
Cathepsin B [6] = biological target: T1, Cathepsin B; test: (§2) Inhibition of cathepsin B in human MCF-10A neoT cells assessed as proteolysis of extracellular membrane by measuring decrease in intracellular degradation of DQ-collagen 4 at 12.5 uM incubated for 2 hrs followed by DQ-collagen addition measured for 2 hrs by propidium iodide staining based flow cytometry relative to control; format: cell-based
Summary of the method: (§3)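 MCF-10A neoT cells (6 × 10⁴) treated with compound or DMSO. Intracellular DQ-collagen IV degradation measured by flow cytometry, with unlabeled cells as background. Reduction expressed versus DMSO. Mean of n = 3, run in duplicate.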

Cathepsin B [7] = biological target: T1, Cathepsin B; test: Uncompetitive inhibition of recombinant human cathepsin B exopeptidase activity assessed as inhibitory constant for enzyme-substrate-inhibitor complex using Abz-Gly-Ile-Val-Arg-Ala-Lys(Dnp)-OH as substrate in presence of pH 5 acetate buffer by fluorescence assay
Cathepsin B [8] = biological target: T1, Cathepsin B; test: Inhibition of recombinant human cathepsin B endopeptidase activity assessed as inhibitory constant for enzyme-inhibitor complex using Z-Arg-Arg-AMC as substrate in presence of pH 6 phosphate buffer by fluorescence assay
Pro-cathepsin H [9] = biological target: T2, Pro-cathepsin H (Homo sapiens, UniProt P09668); test: Competitive inhibition of human liver cathepsin H assessed as inhibitory constant for enzyme-inhibitor complex using R-AMC as substrate in presence of pH 6 phosphate buffer by fluorescence assay
T2 sequence (P09668 whole entry): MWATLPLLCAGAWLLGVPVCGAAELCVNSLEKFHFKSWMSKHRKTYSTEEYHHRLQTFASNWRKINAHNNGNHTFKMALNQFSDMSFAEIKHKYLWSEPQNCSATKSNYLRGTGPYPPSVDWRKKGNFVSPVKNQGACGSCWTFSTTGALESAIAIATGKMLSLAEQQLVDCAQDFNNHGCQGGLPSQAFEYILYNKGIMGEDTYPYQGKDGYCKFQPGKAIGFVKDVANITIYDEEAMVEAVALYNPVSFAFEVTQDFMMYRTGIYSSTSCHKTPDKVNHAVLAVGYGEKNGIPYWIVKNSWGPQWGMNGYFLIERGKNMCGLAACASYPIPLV

U-87 MG [10] = test: Growth inhibition of human U87MG tumor spheroids at 1.25 uM measured up to 3 days by light microscopy; format: functional, cell-based; conditions: U-87MG ATCC
Summary of the method: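 U-87 MG multicellular spheroids formed by hanging drop and implanted in Matrigel with compound. Spheroid dimensions measured for up to three days and volume calculated. Means of n = 2.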

MCF-10A-neoT [11] = test: Antiinvasive activity against human MCF10AneoT cells at 1.25 uM incubated for 1 hr measured every 15 mins for 72 hrs by real time xCELLigence assay relative to control; format: functional
Summary of the method: (§4)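 MCF-10A neoT cells (3 × 10⁴) seeded on Matrigel-coated (1 mg/mL) upper compartments of CIM-plates. Compound or DMSO (0.05%) added to growth medium in both upper and lower compartments. Invasion followed by impedance (cell index) for 72 h. Slopes (1/h) between 4 and 14 h converted to percentage invasion versus DMSO. Means of n = 2, each run in triplicate.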

Cathepsin B [12] = biological target: T1, Cathepsin B; test: Uncompetitive inhibition of recombinant human cathepsin B endopeptidase activity assessed as inhibitory constant for enzyme-substrate-inhibitor complex using Z-Arg-Arg-AMC as substrate in presence of pH 6 phosphate buffer by fluorescence assay
MCF-10A-neoT [13] = test: Cytotoxicity against human MCF10AneoT cells assessed as decrease in cell viability after 72 hrs by MTS assay; format: cell-based
Procathepsin L [14] = biological target: T3, Procathepsin L (Homo sapiens, UniProt P07711); test: Competitive inhibition of recombinant human cathepsin L expressed in Escherichia coli assessed as inhibitory constant for enzyme-inhibitor complex using Z-FR-AMC as substrate in presence of pH 6 phosphate buffer by fluorescence assay
T3 sequence (P07711 whole entry): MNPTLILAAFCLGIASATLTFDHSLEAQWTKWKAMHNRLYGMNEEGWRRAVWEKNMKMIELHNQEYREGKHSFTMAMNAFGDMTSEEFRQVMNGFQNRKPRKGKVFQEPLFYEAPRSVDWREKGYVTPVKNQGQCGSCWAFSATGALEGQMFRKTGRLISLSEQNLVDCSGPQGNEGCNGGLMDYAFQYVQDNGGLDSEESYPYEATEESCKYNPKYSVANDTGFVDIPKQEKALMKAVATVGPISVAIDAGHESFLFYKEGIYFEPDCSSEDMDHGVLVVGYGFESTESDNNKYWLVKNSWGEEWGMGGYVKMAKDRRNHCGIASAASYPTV

Cathepsin B [15] = biological target: T1, Cathepsin B; test: Competitive inhibition of recombinant human cathepsin B endopeptidase activity assessed as inhibitory constant for enzyme-inhibitor complex using Z-Arg-Arg-AMC as substrate in presence of pH 4.5 acetate buffer by fluorescence assay; conditions: read-out: Ki
Summary of the method: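 Recombinant cathepsin B endopeptidase activity assayed with the small substrate Z-Arg-Arg-AMC at pH 4.5. Acidic conditions chosen to shift the enzyme toward the closed (exopeptidase) conformation. Ki reported.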

Cathepsin B [16] = biological target: T1, Cathepsin B; test: Non-competitive inhibition of recombinant human cathepsin B exopeptidase activity assessed as inhibitory constant for enzyme-substrate-inhibitor complex using Abz-Gly-Ile-Val-Arg-Ala-Lys(Dnp)-OH as substrate in presence of pH 5 acetate buffer by fluorescence assay
Cathepsin B [17] = biological target: T1, Cathepsin B; test: Competitive inhibition of recombinant human cathepsin B endopeptidase activity assessed as inhibitory constant for enzyme-inhibitor complex using Z-Arg-Arg-AMC as substrate in presence of pH 6 phosphate buffer by fluorescence assay
Cathepsin B [18] = biological target: T1, Cathepsin B; test: Non-competitive inhibition of recombinant human cathepsin B exopeptidase activity assessed as inhibitory constant for enzyme-inhibitor complex using Abz-Gly-Ile-Val-Arg-Ala-Lys(Dnp)-OH as substrate in presence of pH 5 acetate buffer by fluorescence assay
Cathepsin B [19] = biological target: T1, Cathepsin B; test: Mixed inhibition of recombinant human cathepsin B exopeptidase activity assessed as inhibitory constant for enzyme-inhibitor complex using Abz-Gly-Ile-Val-Arg-Ala-Lys(Dnp)-OH as substrate in presence of pH 5 acetate buffer by fluorescence assay
Procathepsin L [20] = biological target: T3, Procathepsin L; test: Non-competitive inhibition of recombinant human cathepsin L expressed in Escherichia coli assessed as inhibitory constant for enzyme-inhibitor complex using Z-FR-AMC as substrate in presence of pH 6 phosphate buffer by fluorescence assay
MCF-10A-neoT [21] = test: Antiinvasive activity against human MCF10AneoT cells at 5 uM incubated for 1 hr measured every 15 mins for 72 hrs by real time xCELLigence assay relative to control; format: functional; summary of the method: as §4
Cathepsin B [22] = biological target: T1, Cathepsin B; test: Mixed inhibition of recombinant human cathepsin B exopeptidase activity assessed as inhibitory constant for enzyme-substrate-inhibitor complex using Abz-Gly-Ile-Val-Arg-Ala-Lys(Dnp)-OH as substrate in presence of pH 5 acetate buffer by fluorescence assay
Procathepsin L [23] = biological target: T3, Procathepsin L; test: Non-competitive inhibition of recombinant human cathepsin L expressed in Escherichia coli assessed as inhibitory constant for enzyme-substrate-inhibitor complex using Z-FR-AMC as substrate in presence of pH 6 phosphate buffer by fluorescence assay
Pro-cathepsin H [24] = biological target: T2, Pro-cathepsin H; test: Uncompetitive inhibition of human liver cathepsin H assessed as inhibitory constant for enzyme-substrate-inhibitor complex using R-AMC as substrate in presence of pH 6 phosphate buffer by fluorescence assay
Cathepsin B [25] = biological target: T1, Cathepsin B; test: Inhibition of cathepsin B in human MCF-10A neoT cells assessed as proteolysis of extracellular membrane by measuring decrease in extracellular degradation of DQ-collagen 4 at 5 uM incubated for 6 hrs measured for 2 hrs by fluorescence based spectrofluorimetric assay relative to control; format: cell-based; summary of the method: as §1
Cathepsin B [26] = biological target: T1, Cathepsin B; test: as §2, with “50” for “12.5”; format: cell-based; summary of the method: as §3

- Ki (Cathepsin B [1]): 247 µM
- Ki (Cathepsin B [2]): 247 µM
- Ki (Cathepsin B [3]): 128 µM
Structure (SMILES): N#CC1(NC(=O)c2cc([N+](=O)[O-])ccc2O)CC1

- inhibition (Cathepsin B [4]): 45%
- inhibition (Cathepsin B [6]): 35%
- Ki (Cathepsin B [7]): 13 µM
- Ki (Cathepsin B [8]): 8.2 µM
- Ki (Pro-cathepsin H [9]): 108 µM
- Ki (Cathepsin B [12]): 8 µM
- Ki (Procathepsin L [14]): 5 µM
- Ki (Cathepsin B [15]): 237 µM
Structure (SMILES): O=C(NCC1CCN(c2nc3ccccc3o2)CC1)c1cc([N+](=O)[O-])c2cccnc2c1O
- Activity (U-87 MG [5]): Non-Toxic
- growth inhibition (GI) (U-87 MG [10]): Active
- Activity (MCF-10A-neoT [11]): 50%
- Activity (MCF-10A-neoT [13]): Non-Toxic

- Ki (Cathepsin B [16]): 190 µM
- Ki (Cathepsin B [17]): 240 µM
- Ki (Cathepsin B [18]): 190 µM
- Ki (Cathepsin B [15]): 294 µM
Structure (SMILES): N#CCNC(=O)c1ccc([N+](=O)[O-])c2cccnc12

- Ki (Cathepsin B [19]): 128 µM
- Ki (Procathepsin L [20]): 155 µM
- Ki (Cathepsin B [22]): 30 µM
- Ki (Cathepsin B [12]): 67 µM
- Ki (Procathepsin L [23]): 155 µM
- Ki (Pro-cathepsin H [24]): 462 µM
- Ki (Cathepsin B [15]): 206 µM
- inhibition (Cathepsin B [25]): Active
- inhibition (Cathepsin B [26]): 60%
Structure (SMILES): N#CCNC(=O)c1cc([N+](=O)[O-])c2cccnc2c1O
- Activity (U-87 MG [5]): Non-Toxic
- Activity (MCF-10A-neoT [21]): 20%
- Activity (MCF-10A-neoT [13]): Non-Toxic
